Assay results pooled from the literature.
Protocols differ between the studies behind these lines.
Effect on: cell growth or viability

| Compound | cell line | test | setting | IC50 [µM] |
| --- | --- | --- | --- | --- |
| N#Cc1cccc(C=NNC(=N)NN=Cc2cccc(C#N)c2)c1 | L6 | resazurin | 70 h | 6.65 |
| CO[C@]12C[C@@H](COC(=O)c3cncc(Br)c3)CN(C)[C@@H]1Cc1cn(C)c3cccc2c13 | HK-1 | MTT | 48 h | 5.99 |
| CC1(C)CCC(CN2CCN(c3ccc(C(=O)NS(=O)(=O)c4ccc(NCC5CCOCC5)c([N+](=O)[O-])c4)c(Oc4cnc5[nH]ccc5c4)c3)CC2)=C(c2ccc(Cl)cc2)C1 | RS4-11 | ATP luminescence | 48 h | 0.0045 |
| O=C1CCN2C(=O)CCC2C(=O)Nc2ccccc21 (centres unmarked) | L6 |  |  | > 390 |
| N=C(NN=CCc1ccc(OC(F)(F)F)cc1)NN=CCc1ccc(OC(F)(F)F)cc1 | L6 | resazurin | 70 h | 4.02 |
| O=C1CCN2C(=O)c3cc(F)c(F)cc3C2C(=O)Nc2ccccc21 (centres unmarked) | L6 |  |  | > 290 |
| C=CC(=O)Nc1cc(Nc2nccc(-c3cn(C)c4ccccc34)n2)c(OC)cc1N(C)CCN(C)C | NCI-H460 |  | 72 h | 5.38 |
| C=CC(=O)N1CCN(c2nc(=O)n(-c3c(C)ccnc3C(C)C)c3nc(-c4c(O)cccc4F)c(F)cc23)[C@@H](C)C1 | KYSE-410 | ATP luminescence |  | 0.0676 |
| O=C1Nc2ccccc2C2(O)CCN3C12c1ccccc1S3(=O)=O (centres unmarked) | L6 |  |  | > 290 |
| CCNCCCn1c2c(c3cc(OC)c(OC)cc3c1=O)C(=O)c1cc3c(nc1-2)OCO3 | RS4-11 | MTS | 72 h | 0.038 |
| COc1cc2nc(N3CCN(C(=O)C4COc5ccccc5O4)CC3)nc(N)c2cc1OC (centres unmarked) | HK-1 | MTT | 48 h | 31.7 |
| CN1C(=O)C2c3ccccc3C(=O)N2CCC(=O)c2ccccc21 (centres unmarked) | L6 |  |  | > 300 |
| COc1cc2nc(N3CCN(C(=O)c4ccco4)CC3)nc(N)c2cc1OC | HNE1 | MTT | 48 h | 41.6 |
| COc1cc2c3c(n(CCCn4ccnc4)c(=O)c2cc1OC)-c1nc2c(cc1C3=O)OCO2 | RS4-11 | MTS | 72 h | 0.12 |
| C=C(F)C(=O)N1CCN(c2nc(OC[C@@H]3CCCN3C)nc3c2CCN(c2cccc4cccc(Cl)c24)C3)C[C@@H]1CC#N | KYSE-410 | ATP luminescence |  | 3.07 |
| CCOC(=O)c1ccc2c(c1)C(=O)CCN1C(=O)c3ccccc3C1C(=O)N2 (centres unmarked) | L6 |  |  | > 260 |
| N#Cc1cccc(CC=NNC(=N)NN=CCc2cccc(C#N)c2)c1 | L6 | resazurin | 70 h | 2.63 |
| CN1C(=O)CCC(N2Cc3c(C#CC4CCN(C(=O)[C@H]5CC[C@H](NC(=O)[C@@H]6NC7(CCCCC7)[C@@]7(C(=O)Nc8cc(Cl)ccc87)[C@H]6c6cccc(Cl)c6F)CC5)CC4)cccc3C2=O)C1=O (some centres unmarked) | RS4-11 |  |  | 0.751 |
| COc1cc2c3c(n(CCCNCCO)c(=O)c2cc1OC)-c1nc2c(cc1C3=O)OCO2 | RS4-11 | MTS | 72 h | 0.034 |
| N=C(NN=Cc1ccc(N2CCOCC2)cc1)NN=Cc1ccc(N2CCOCC2)cc1 | L6 | resazurin | 70 h | 2.3 |
| Cc1cc(/C=C/C#N)cc(C)c1Nc1ccnc(Nc2ccc(C#N)cc2)n1 | HNE1 | MTT | 48 h | 14.1 |
| N=C(NN=Cc1ccc(OC(F)F)cc1)NN=Cc1ccc(OC(F)F)cc1 | L6 | resazurin | 70 h | 13.4 |
| CC(C)C[C@@H]1NC(=O)CNC(=O)[C@H](CC(N)=O)NC(=O)[C@H](CCCNC(=N)N)NC(=O)[C@H]([C@@H](C)O)NC(=O)[C@@H]2CSSC[C@@H]3NC(=O)[C@H]([C@@H](C)O)NC(=O)CNC(=O)CNC(=O)[C@H](C(C)C)NC(=O)[C@@H]4CSSC[C@H](NC(=O)[C@H]([C@@H](C)O)NC(=O)[C@H](CSSC[C@H](NC(=O)[C@H](C(C)C)NC(=O)[C@@H]5CCCN5C1=O)C(=O)NCC(=O)N[C@@H](CCC(=O)O)C(=O)N[C@@H]([C@@H](C)O)C(=O)N4)NC(=O)CNC(=O)[C@@H]1CCCN1C(=O)[C@H]([C@@H](C)O)NC(=O)[C@H](CC(N)=O)NC3=O)C(=O)N[C@@H](CO)C(=O)N[C@@H](Cc1c[nH]c3ccccc13)C(=O)N1CCC[C@H]1C(=O)N[C@@H](C(C)C)C(=O)N2 | Sf9 | MTT | 24 h | 2.8 |
